NPY-Y1 PAM-ag: NPY-Y1 receptor potentiators or agonists, primary screen, cell-based. Neuropeptide Y receptor type 1 (Homo sapiens), P25929. NPY-Y1 expressing cells, potentiator/agonist activation. activation, % at 3.6 µM. 220,000 tested, 0.37% active. AID 1304, 2008; in the data active means activation above about 33%, passing the limit was not always enough;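 further: cells stimulated with NPY at EC10 then isoproterenol at EC100; 0% = low agonist plus stimulus and 100% = saturating agonist plus stimulus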
NPY Y2 blocker: NPY-Y2 receptor antagonists, primary screen, cell-based; 140,000 tested, 0.99% active; Neuropeptide Y receptor type 2 (Homo sapiens), P49146; inhibition, % at 2.7 µM; AID 793, 2007; NPY-Y2 expressing cells, antagonist mode; in the data active means inhibition above about 17%;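 further: 0% = vehicle with agonist challenge and 100% = reference antagonist with challenge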
Target sequence (P49146 whole entry, looked up): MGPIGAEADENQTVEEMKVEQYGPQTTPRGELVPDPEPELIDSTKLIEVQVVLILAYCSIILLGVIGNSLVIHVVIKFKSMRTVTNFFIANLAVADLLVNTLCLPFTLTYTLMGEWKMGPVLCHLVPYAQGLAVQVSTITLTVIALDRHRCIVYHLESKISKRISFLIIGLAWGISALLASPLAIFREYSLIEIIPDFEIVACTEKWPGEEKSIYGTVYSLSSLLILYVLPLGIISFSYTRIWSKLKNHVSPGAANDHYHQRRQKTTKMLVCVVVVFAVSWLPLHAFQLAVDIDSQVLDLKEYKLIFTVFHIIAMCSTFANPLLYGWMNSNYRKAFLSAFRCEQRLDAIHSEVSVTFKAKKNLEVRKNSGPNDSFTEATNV
NPY-Y2 PAM-ag: NPY-Y2 potentiators or agonists, primary screen, cell-based. Neuropeptide Y receptor type 2 (Homo sapiens), P49146. cells expressing NPY-Y2, potentiator/agonist read-out. activation, % at 3.6 µM. 220,000 tested, 0.45% active. AID 1359, 2008; in the data active means activation above about 27%;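 further: cells stimulated with NPY near EC25 plus isoproterenol at EC100; 0% = vehicle plus submaximal agonist and 100% = vehicle plus saturating agonist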
NPY Y1 blocker: NPY-Y1 receptor antagonists, primary screen, cell-based; Neuropeptide Y receptor type 1 (Homo sapiens), P25929; HEK293-CNG Y1 cells, membrane potential fluorescence; NPY at EC95, then isoproterenol; inhibition, % at 3.6 µM; 200,000 tested, 1% active; AID 1040, 2008;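 active means inhibition above the campaign mean inhibition of all tested compounds plus 3 SD, cut at about 20% in these data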;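 further: 0% = DMSO wells given NPY plus isoproterenol and 100% = isoproterenol alone without NPY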
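System: HEK293 cells with Y1 receptor plus CNG channel / Probe or stimulus: NPY 25 nM then isoproterenol 1 µM plus Ro 20-1724 25 µM / Compound: one concentration, 3.6 µM, in 0.4% DMSO / Schedule: compound incubation 1 h at room temperature, readout 45 min post-stimulation / Measured by: membrane potential fluorescence / Read-out: % inhibition of NPY effect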
The depositor's hits bear a star; · = no result shown. Most compounds without a hit are left out; they make up all but 1.8% or so of the library.

SMILES	NPY-Y1 PAM-ag	NPY Y2 blocker	NPY-Y2 PAM-ag	NPY Y1 blocker
CS(=O)(=O)N(CC(=O)NCCSCc1cccc(Cl)c1)c1ccc2c(c1)OCO2	1	2	6	0
C=CCNC(=O)/C(C#N)=C\c1cc(Cl)c(O)c(OCC)c1	-17	1	-24	4
O=C(CN1C(=O)NC2(CCCCC2)C1=O)NCc1cccs1	-5	3	-17	6
O=C(NC(Cc1ccccc1)c1nc2ccccc2[nH]1)c1ccc(Cl)c([N+](=O)[O-])c1 (stereo not given)	47*	0	40*	-4
Cc1ccc(CNCC(=O)Nc2cccc(S(=O)(=O)NC3=NCCCCC3)c2)cc1	4	·	-9	-1
CCCCC[C@H](O)/C=C/[C@@H]1[C@@H](C/C=C\CCCC(=O)O)[C@@H](O)C[C@H]1O	-73	2	-23	11
Cc1cc(O)c(C(C)C)cc1C1(c2cc(C(C)C)c(O)cc2C)OC(=O)c2ccccc21	76*	·	70*	·
COCCCNC(=O)COc1ccc(S(=O)(=O)NCc2ccccc2)cc1Cl	-10	6	1	-5
CCC(C)(C)NC(=O)C(c1ccc(C)cc1)N(Cc1ccco1)C(=O)Cn1nnc2ccccc21 (stereo not given)	-122	61*	-22	25*
O=C(Nc1cccc(C(F)(F)F)c1)c1cc(-c2ccc(F)cc2)on1	-22	24*	-4	22*
O=C(Nc1nc2ccccc2s1)C1CCN(S(=O)(=O)c2cc([N+](=O)[O-])ccc2Cl)CC1	80*	·	82*	·
Cc1cccc(NC(=O)c2cc(-c3ccc(C)s3)nc3ccccc23)n1	-117	23*	-87	28*
Cc1ccc(C(c2nnnn2C(C)(C)C)N(Cc2ccco2)Cc2cccs2)cc1 (stereo not given)	8	18*	-14	5
CN(CCN1CCOCC1)Cc1nc(-c2ccc(Cl)cc2)no1	20	·	2	·
O=S(=O)(c1cccc2cccnc12)N(CCO)CCO	36*	0	6	1
Cc1ccc(C(=O)O)cc1NC(=O)CCc1ccccc1	-19	·	2	0
CCOC(=O)c1cnc(-n2nc(C)cc2C)nc1NC1CCCCC1	-146	20*	1	31*
COc1ccc(-n2c(=O)c3c4c(sc3n3c(=S)[nH]nc23)COC(C(C)C)C4)cc1 (stereo not given)	5	·	-10	·
CCN(CC)S(=O)(=O)c1ccc(OC)c(NC(=O)c2cc(=O)[nH]c3ccccc23)c1	-2	·	-7	8
COc1ccc(OC)c(C(c2nnnn2C2CCCC2)N2CCc3ccccc3C2)c1 (stereo not given)	-17	18*	-5	21*
CCC(C)NC(=O)Cn1nc([N+](=O)[O-])c(Cl)c1C (stereo not given)	-15	-2	3	5
NCCCCCc1nnc(SCc2ccc(Cl)c(Cl)c2)o1	-38	4	-19	9
CC(C)[C@H](NC(=O)c1ccco1)C(=O)OCC(=O)NC12CC3CC(CC(C3)C1)C2	-12	·	3	7
COc1ccc(C2=Nn3c(nnc3-c3ccccc3OC)SC2)cc1OC	-75	30*	-32	30*
Cc1ccc(C(O)(C(=O)NN(C(=O)c2ccccc2)c2ccccc2)c2ccc(C)cc2)cc1	-16	48*	3	59*
SMILES	NPY-Y1 PAM-ag	NPY Y2 blocker	NPY-Y2 PAM-ag	NPY Y1 blocker
CC(=O)c1cccc(NC(=O)/C(=C\c2ccco2)NC(=O)c2cccs2)c1	0	0	-9	5
Cc1ccccc1NC(=O)c1ccc(CN2CCC(Cc3ccccc3)CC2)cc1	20	13	38*	6
c1ccc(-c2csc3ncnc(NCCN4CCOCC4)c23)cc1	1	3	1	-5
COC(=O)c1ccc(COC(=O)CNC(=O)c2ccco2)cc1	0	2	-4	9
Cc1cc(NC(=O)COC(=O)c2ccco2)no1	-5	·	-2	-1
FC(F)(F)c1ccccc1CN1CCN(C2CCCCCC2)CC1	-7	22*	-8	23*
CNC(=O)c1c(C)nn(-c2ccc(F)c(Cl)c2)c1-c1cc(C)on1	-4	·	-11	·
Cc1ccc(C(=O)NC2CCS(=O)(=O)C2)cc1S(=O)(=O)N1CCCCCC1 (stereo not given)	10	·	9	-2
CC(C)(C)n1nnnc1C(c1ccc(C(F)(F)F)cc1)N(Cc1ccc(F)cc1)Cc1ccco1 (stereo not given)	-8	26*	-31	32*
COc1cccc(NC(=O)C(c2ccccc2)N2CCCC2)c1 (stereo not given)	-21	·	1	10
CCC1CCCCN1C(=O)c1sc2ncnc(N(CC)CC)c2c1C (stereo not given)	5	·	-3	4
COc1ccc2c(c1OC)C(=O)N1c3ccccc3C(=O)N(c3ccccc3)C21 (stereo not given)	1	23*	-12	18
C/C(=N\NC(=O)c1ccc(CSc2nc(C)cc(C)n2)cc1)c1ccco1	-14	·	-11	-1
COc1ccc(Cc2n[nH]c(=S)n2NC(=O)Nc2ccc(Cl)c(Cl)c2)cc1	-14	·	-26	·
COc1ccc2c(c1OC)C(=O)N(c1ccc(C)cc1)C2=O	13	·	6	-3
CCN(CC)C(=O)C(C)N(C#N)c1nc(C)cc(C)n1 (stereo not given)	114*	0	105*	-12
Cc1ccc2c(CSc3nc4ccccc4c(=O)n3CCCO)cc(=O)oc2c1C	-28	28*	-22	31*
Cc1ccccc1/C=N/NC(=O)Cn1cnc([N+](=O)[O-])n1	111*	1	11	7
CSc1nnc2c3ccccc3n(CCc3ccccc3)c2n1	-20	28*	-12	29*
CCn1nc(C)c([N+](=O)[O-])c1C(=O)NNC(=O)c1ccccc1Cl	-7	·	3	·
COc1ccc(CC(=O)Nc2c3c(nn2-c2cccc(Cl)c2)CS(=O)(=O)C3)cc1	6	8	6	14
Fc1ccc(C(c2nnnn2CCc2ccccc2)N2CCCc3ccccc32)cc1 (stereo not given)	-6	38*	5	27*
C/C(=N\Nc1nc2ccccc2s1)c1ccc2c(c1)OCO2	-13	31*	-9	35*
O=C(CN1CCOCC1)Nc1ccc2c(c1)CCC2	20	·	-4	·
CN(C)CCOc1nc(-c2ccccc2)nc2c1oc1ccccc12	59*	6	69*	-1
CSCC[C@H](NC(=O)c1ccc(Cl)c([N+](=O)[O-])c1)c1nc2ccccc2[nH]1	38	-3	9	-4
CCCc1ccc(C(=O)NNc2ccc(F)cc2)cc1	51*	·	46*	·
O=C(NC1CCCCC1)C(c1ccc(F)cc1)N(Cc1ccco1)C(=O)CN1C(=O)c2ccccc2S1(=O)=O (stereo not given)	-9	2	-10	9
